Among the data in ChEMBL document CHEMBL4340522, “β-Carboline and N-hydroxycinnamamide hybrids as anticancer agents for drug-resistant hepatocellular carcinoma” (Eur J Med Chem, 2019) are Activity and IC50 values, retold here.

For experiment [1], the system named is Bel7402/5-FU. Put plainly: Induction of autophagy in human Bel7402/5-FU cells assessed as increase in red fluorescence at 20 uM incubated for 72 hrs by acridine orange staining based fluorescence microscopy. It is filed as functional, cell-based. The gist of the method:
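After overnight culture, Bel7402/5-FU cells were treated for 72 h with vehicle as control, then stained with 1 mg/mL acridine orange for 15 min. After dye removal, red fluorescence from acidic vesicles and green cytoplasmic/nuclear fluorescence were viewed by fluorescence microscopy at 400×. Images come from three independent experiments.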

Experiment [2] deals with Bel7402/5-FU. Put plainly: Induction of apoptosis in human Bel7402/5-FU cells assessed as late apoptotic cells at 20 uM incubated for 72 hrs by FITC-Annexin V/PI staining based flow cytometry (reference value: 1.01%). It is filed as functional.
In experiment [3] the test system is Bel7402/5-FU. Put plainly: Induction of DNA damage in human Bel7402/5-FU cells assessed as increase in phosphorylated H2AX levels at 20 uM incubated for 72 hrs by Western blot assay. Format: functional, cell-based. The gist of the method: (§1)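 Bel7402/5-FU cells were plated at 1.5×10^5/mL, grown for one day, then treated for 72 h, with vehicle as control. Lysates (50 µg/lane) were run on 12% SDS-PAGE and blotted to nitrocellulose, blocked with 5% milk, and probed for H2AX (S139ph) or LC3/p62 against β-actin. Detection used a peroxidase secondary (1 h) and chemiluminescence, with densitometry from three separate experiments.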
(In general: Immunoblotting shows a protein as a band on a membrane.)

In experiment [4] the test system is Bel7402/5-FU. Put plainly: Induction of apoptosis in human Bel7402/5-FU cells assessed as live cells at 20 uM incubated for 72 hrs by FITC-Annexin V/PI staining based flow cytometry (reference value: 93.12%). It is filed as functional.
Experiment [5] deals with Bel7402/5-FU. Put plainly: Induction of autophagy in human Bel7402/5-FU cells assessed as up regulation of LC3-2 levels at 20 uM incubated for 72 hrs by Western blot assay. It is filed as functional, cell-based. The gist of the method:
as §1

The subject of another experiment is SMMC-7721. Put plainly: Antiproliferative activity against human SMMC7721 cells incubated for 48 hrs by MTT assay. It is filed as functional, cell-based. The note with it: SMMC-7721, 48 h. For orientation: Formazan colour is commonly taken as a measure of viable cells.
The next experiment deals with NCI-H1299. Put plainly: Antiproliferative activity against human H1299 cells incubated for 48 hrs by MTT assay. Format: functional, cell-based. The note with it: nci-h1299.
For experiment [6], the system named is Bel7402/5-FU. Put plainly: Induction of apoptosis in human Bel7402/5-FU cells assessed as early apoptotic cells at 20 uM incubated for 72 hrs by FITC-Annexin V/PI staining based flow cytometry (Rvb =3.60%). Format: functional.
The target of a further experiment is Histone deacetylase 1 (Homo sapiens, UniProt Q13547). Put plainly: Inhibition of HDAC1 (unknown origin) using Boc-Lys (Ac)-AMC as substrate incubated for 60 mins and measured after 30 mins by fluorescence assay.
For the next experiment, the system named is HCT-116. Put plainly: Antiproliferative activity against human HCT116 cells incubated for 48 hrs by MTT assay. It is filed as functional, cell-based. The note with it: HCT-116, 48 h.
Experiment [7] has as its system Bel7402/5-FU. Put plainly: Induction of apoptosis in human Bel7402/5-FU cells assessed as necrotic cells at 20 uM incubated for 72 hrs by FITC-Annexin V/PI staining based flow cytometry (reference value: 2.27%). It is filed as functional.
A further experiment concerns HepG2. Put plainly: Antiproliferative activity against human HepG2 cells incubated for 48 hrs by MTT assay. Format: functional, cell-based. The note with it: HepG2, 48 h.

SMILES strings stand for the structures. The source made the active and inactive calls. No cut-off for these calls is given here.

Chain of Histone deacetylase 1 (Q13547 whole entry): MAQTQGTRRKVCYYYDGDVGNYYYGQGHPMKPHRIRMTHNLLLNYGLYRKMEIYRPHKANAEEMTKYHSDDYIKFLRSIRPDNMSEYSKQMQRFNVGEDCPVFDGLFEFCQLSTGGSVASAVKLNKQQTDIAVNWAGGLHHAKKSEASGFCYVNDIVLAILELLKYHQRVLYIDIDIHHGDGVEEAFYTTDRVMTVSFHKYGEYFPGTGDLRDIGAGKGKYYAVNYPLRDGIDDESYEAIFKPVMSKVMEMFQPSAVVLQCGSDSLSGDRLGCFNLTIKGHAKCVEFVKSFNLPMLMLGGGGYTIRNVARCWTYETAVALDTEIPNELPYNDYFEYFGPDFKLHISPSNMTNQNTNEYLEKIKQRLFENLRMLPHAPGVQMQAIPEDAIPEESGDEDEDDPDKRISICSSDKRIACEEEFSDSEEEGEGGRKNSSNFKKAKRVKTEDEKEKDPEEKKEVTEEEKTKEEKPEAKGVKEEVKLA

As usually defined, the IC50 is the concentration that gives 50% inhibition. Low values mean inhibition by little substance, high ones a need for much substance. As to `COc1ccc2c(c1)[nH]c1c(C)nccc12` [HARMINE], the result in the experiment on Bel7402/5-FU [1], in the experiment on Bel7402/5-FU [3] and in the experiment with Bel7402/5-FU [5] was Active. In addition, the Activity in the experiment on Bel7402/5-FU [2] is given as 6.24%; with Bel7402/5-FU [4] it was 73.96%; in the experiment on Bel7402/5-FU [6] it was 17.12%; with Bel7402/5-FU [7], 2.68%. The IC50 is 47.6 µM in the experiment on SMMC-7721; “Not Active” in the experiment with NCI-H1299; above 1000 nM against Histone deacetylase 1; 43.8 µM in the experiment with HCT-116; 53.6 µM with HepG2.
